According to ChEMBL document CHEMBL4350969, “Falcipain Inhibitors Based on the Natural Product Gallinamide A Are Potent in Vitro and in Vivo Antimalarials” (J Med Chem, 2019):

Experiments:
[1] = test system: Plasmodium falciparum; assay: Antimalarial activity against synchronized ring stage CQ-sensitive Plasmodium falciparum 3D7 infected in human erythrocytes incubated for 24 hrs followed by compound washout and subsequent compound addition and measured after 48 hrs by YOYO-1 probe-based flow cytometry; assay type: functional, organism-based
[2] = test system: Plasmodium falciparum; assay: Antimalarial activity against synchronized ring stage CQ-resistant Plasmodium falciparum W2 infected in human erythrocytes incubated for 24 hrs followed by compound washout and subsequent compound addition and measured after 48 hrs by YOYO-1 probe-based flow cytometry; assay type: functional, organism-based
[3] = target: T1, Falcipain 2 (Plasmodium falciparum, UniProt Q9N6S8); assay: Inhibition of Plasmodium falciparum N-terminal His6-tagged falcipain-2 (35 residues) expressed in Escherichia coli M15 pREP4 using Z-Lue-Arg-AMC as substrate measured after 30 mins by spectrofluorometric method
T1 sequence (Q9N6S8 whole entry): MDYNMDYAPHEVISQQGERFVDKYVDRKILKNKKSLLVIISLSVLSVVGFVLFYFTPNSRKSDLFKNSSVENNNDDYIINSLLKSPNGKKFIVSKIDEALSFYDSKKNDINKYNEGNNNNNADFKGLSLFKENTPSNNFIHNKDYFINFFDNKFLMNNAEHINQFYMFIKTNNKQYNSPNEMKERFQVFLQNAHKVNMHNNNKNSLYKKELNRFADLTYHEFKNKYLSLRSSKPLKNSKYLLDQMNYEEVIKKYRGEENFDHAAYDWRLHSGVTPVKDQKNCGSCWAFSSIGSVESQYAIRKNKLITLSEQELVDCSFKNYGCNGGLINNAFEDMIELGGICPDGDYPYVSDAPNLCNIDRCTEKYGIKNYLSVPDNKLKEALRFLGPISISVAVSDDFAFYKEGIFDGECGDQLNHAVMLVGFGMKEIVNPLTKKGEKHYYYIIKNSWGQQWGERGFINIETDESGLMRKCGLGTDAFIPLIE
Procedure, shortened: (§1)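 Recombinant heterologously expressed FP2 or FP3; inhibition measured by continuous kinetic cleavage of fluorogenic substrate Z-Leu-Arg-AMC.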

[4] = target: T2, Cysteine protease falcipain-3 (Plasmodium falciparum, UniProt Q9NAW4); assay: Inhibition of Plasmodium falciparum N-terminal His-tagged falcipain-3 (33 residues) expressed in Escherichia coli M15 pREP4 using Z-Leu-Arg-AMC as substrate measured after 30 mins by spectrofluorometric method; procedure, shortened: as §1
T2 sequence (Q9NAW4 whole entry): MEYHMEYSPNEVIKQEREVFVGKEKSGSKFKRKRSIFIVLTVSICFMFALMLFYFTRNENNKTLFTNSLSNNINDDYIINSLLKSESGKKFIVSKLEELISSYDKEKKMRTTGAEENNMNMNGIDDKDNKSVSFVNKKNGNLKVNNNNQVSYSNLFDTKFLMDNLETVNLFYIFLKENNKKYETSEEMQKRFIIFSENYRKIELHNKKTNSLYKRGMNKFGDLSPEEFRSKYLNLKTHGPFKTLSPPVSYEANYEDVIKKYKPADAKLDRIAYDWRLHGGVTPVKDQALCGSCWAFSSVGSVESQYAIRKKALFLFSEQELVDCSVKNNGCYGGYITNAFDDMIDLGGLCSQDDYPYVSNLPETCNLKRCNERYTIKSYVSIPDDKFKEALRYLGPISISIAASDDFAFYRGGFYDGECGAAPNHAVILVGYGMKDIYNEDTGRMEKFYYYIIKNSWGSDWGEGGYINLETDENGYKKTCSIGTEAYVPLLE

Compound | IC50 [1] [nM] | IC50 [2] [nM] | IC50 [3] [nM] | IC50 [4] [nM]
COC1=CC(=O)N(C(=O)/C=C/[C@H](C)NC(=O)[C@H](CC2CCCCC2)NC(=O)[C@H](CC(C)C)NC(=O)[C@H](C(C)C)N(C)C)[C@H]1Cc1c[nH]c2ccccc12 | 72 | 37 | 235 | 407
COC1=CC(=O)N(C(=O)/C=C/[C@H](C)NC(=O)[C@H](CC(C)C)NC(=O)[C@H](CC2CCCCC2)NC(=O)[C@H](C(C)C)N(C)C)[C@H]1Cc1c[nH]c2ccccc12 | 14 | 11 | 59 | 131
C[C@@H]1CC[C@H]2[C@@H](C)C(=O)O[C@@H]3O[C@@]4(C)CC[C@@H]1[C@]32OO4 [ARTEMISININ] | 32 | 21 |  | 
COC1=CC(=O)N(C(=O)/C=C/C(C)(C)NC(=O)[C@H](CC(C)C)NC(=O)[C@H](CC(C)C)NC(=O)[C@H](C(C)C)N(C)C)[C@H]1Cc1c[nH]c2ccccc12 | 6990 | 1020 | > 50000 | > 50000
COC1=CC(=O)N(C(=O)/C=C/[C@H](C)NC(=O)[C@H](CC2CCCCC2)NC(=O)[C@H](CC2CCCCC2)NC(=O)[C@H](C(C)C)N(C)C)[C@H]1Cc1c[nH]c2ccccc12 | 229 | 119 | 464 | 459
COC1=CC(=O)N(C(=O)/C=C/[C@H](C)NC(=O)[C@H](CCc2ccccc2)NC(=O)[C@H](CC(C)C)NC(=O)[C@H](C(C)C)N(C)C)[C@H]1Cc1c[nH]c2ccccc12 | 2590 | 691 | 3100 | 10200
COC1=CC(=O)N(C(=O)/C=C/[C@@H](NC(=O)[C@H](CC(C)C)NC(=O)[C@H](CC2CCCCC2)NC(=O)[C@H](C(C)C)N(C)C)C2CCCCC2)[C@H]1Cc1c[nH]c2ccccc12 | 83 | 95 | 169 | 490
COC1=CC(=O)N(C(=O)/C=C/[C@H](C)NC(=O)[C@H](CCc2ccccc2)NC(=O)[C@H](CC2CCCCC2)NC(=O)[C@H](C(C)C)N(C)C)[C@H]1Cc1c[nH]c2ccccc12 | 1250 | 478 | 3520 | 8790
CC(C)C[C@H](NC(=O)[C@@H]1O[C@H]1C(=O)O)C(=O)NCCCCN=C(N)N |  |  | 68 | 136
